The record followed here is ChEMBL document CHEMBL1156595, “Studies on the antifungal properties of N-thiolated beta-lactams” (2008).

Test [1] has as its system Candida albicans. As to the kind of experiment: Antifungal activity against Candida albicans ATCC 2091 by […]. Type of test: functional. The gist of the method:
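Tube broth dilution in yeast nitrogen broth. Lactam was added from a 1 mg/mL DMSO stock and serially diluted down to 0.125 ug/mL in broth. Each tube was inoculated with 1 uL of a 10^6 CFU/mL fungal suspension in sterile NaCl and incubated 24 or 48 h at 26°C or 37°C, depending on strain. Growth was read by optical density. MIC is the lowest concentration inhibiting all growth, averaged over triplicates.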

For test [2], the system named is Pichia kudriavzevii. As to the kind of experiment: Antifungal activity against Candida krusei ATCC 14243 assessed as growth inhibition zone at 50 ug after 24hrs by Kirby-Bauer agar diffusion assay. Particulars: ATCC 14243, 24 h, read-out: IZ. The test is classed as functional. An outline of the steps:
(§1)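 Disk diffusion on yeast nitrogen base agar, swabbed with a McFarland 0.5 suspension in saline. 6 mm cellulose disks carried 10 µL of a 5 mg/mL CH2Cl2 stock (50 ug per disk), air-dried, three disks per plate. Plates were sealed and incubated 24 h at 37°C. Cleared inhibition zones were measured and averaged over triplicates.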
In general terms: A growth-free zone around the sample is the usual read-out of agar diffusion tests.

For test [3], the system named is Candida parapsilosis. Nature of the test: Antifungal activity against Candida parapsilosis ATCC 22019 assessed as growth inhibition zone at 50 ug after 24 hrs by Kirby-Bauer agar diffusion assay. Type of test: functional. Particulars: Lodderomyces parapsilosis, ATCC 22019, 24 h; read-out: IZ. The gist of the method: as §1
The subject of test [4] is Cyberlindnera jadinii. Nature of the test: Antifungal activity against Candida utilis ATCC 29950 assessed as growth inhibition zone at 50 ug after 24 by Kirby-Bauer agar diffusion assay. Particulars: Williopsis jadinii, read-out: IZ. Type of test: functional. The gist of the method:
as §1

Test [5] deals with Candida tropicalis. As to the kind of experiment: Antifungal activity against Candida tropicalis clinical isolate assessed as growth inhibition zone at 50 ug after 24 hrs by Kirby-Bauer agar diffusion assay. Type of test: functional. The following applies: read-out: IZ. An outline of the steps: as §1
For test [6], the system named is Candida albicans. As to the kind of experiment: Antifungal activity against Candida albicans ATCC 2091 after 24 hrs by NCCLS M27-A2 method. The test is classed as functional. The following applies: ATCC 2091, 24 h. An outline of the steps: (§2)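 Broth dilution in yeast nitrogen broth. Lactam from a 1 mg/mL DMSO stock was serially diluted down to 0.125 ug/mL. Each tube got 1 uL of a 10^6 CFU/mL inoculum in sterile NaCl. Incubation was 24 or 48 h at 26°C or 37°C depending on strain. Growth was read by optical density. MIC was the lowest concentration inhibiting all growth, averaged over triplicates.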

Test [7] concerns Nakaseomyces glabratus. As to the kind of experiment: Antifungal activity against Candida glabrata ATCC 15126 assessed as growth inhibition zone at 50 ug after 24 hrs by Kirby-Bauer agar diffusion assay. The test is classed as functional. The following applies: ATCC 15126, 24 h, read-out: IZ. The gist of the method: as §1
The test system of test [8] is Clavispora lusitaniae. As to the kind of experiment: Antifungal activity against Candida lusitaniae ATCC 34449 after 48 hrs by NCCLS M27-A2 method. The test is classed as functional. The following applies: ATCC 34449, 48 h. An outline of the steps: as §2
Test [9] relates to Candida tropicalis. Nature of the test: Antifungal activity against Candida tropicalis clinical isolate after 24 hrs by NCCLS M27-A2 method. The test is classed as functional. The gist of the method: as §2
Test [10] deals with Kluyveromyces marxianus. As to the kind of experiment: Antifungal activity against Candida kefyr ATCC 20409 after 48 hrs by NCCLS M27-A2 method. Type of test: functional. Particulars: ATCC 20409, 48 h. The gist of the method: as §2
For test [11], the system named is Candida albicans. As to the kind of experiment: Antifungal activity against Candida albicans ATCC 2091 assessed as growth inhibition zone at 50 ug after 24 hrs by Kirby-Bauer agar diffusion assay. Type of test: functional. Particulars: ATCC 2091, 24 h, read-out: IZ. The gist of the method:
as §1

Test [12] deals with Cyberlindnera jadinii. Nature of the test: Antifungal activity against Candida utilis ATCC 29950 after 48 hrs by NCCLS M27-A2 method. Particulars: Williopsis jadinii, ATCC 29950, 48 h. Type of test: functional. An outline of the steps:
as §2

For test [13], the system named is Candida parapsilosis. Nature of the test: Antifungal activity against Candida parapsilosis ATCC 22019 after 24 hrs by NCCLS M27-A2 method. Particulars: Lodderomyces parapsilosis, ATCC 22019, 24 h. The test is classed as functional. The gist of the method: as §2
Test [14] deals with Nakaseomyces glabratus. As to the kind of experiment: Antifungal activity against Candida glabrata ATCC 15126 after 48 hrs by NCCLS M27-A2 method. The test is classed as functional. The following applies: ATCC 15126, 48 h. The gist of the method: as §2
Test [15] relates to Aspergillus niger. Nature of the test: Antifungal activity against Aspergillus niger in potato dextrose agar by agar dilution method. Type of test: functional. An outline of the steps: (§3)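 Agar dilution MIC, run per NCCLS guidance. Medium was potato dextrose agar for A. niger and YM agar for S. cerevisiae.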
On the technique in general: In agar dilution the substance is mixed into plates at graded concentrations.

The test system of test [16] is Saccharomyces cerevisiae. As to the kind of experiment: Antifungal activity against Saccharomyces cerevisiae in YM agar by agar dilution method. The test is classed as functional. An outline of the steps:
as §3

The subject of test [17] is Candida albicans. As to the kind of experiment: Antifungal activity against Candida albicans ATCC 2091 assessed as degradation of intracellular membrane at <5 ug/ml after 4 hrs by transmission electron microscopy. The test is classed as functional, organism-based.
In test [18] the test system is Candida tropicalis. As to the kind of experiment: Antifungal activity against Candida tropicalis clinical isolate after 48 hrs by NCCLS M27-A2 method. The test is classed as functional. An outline of the steps:
as §2

Test [19] deals with Candida albicans. Nature of the test: Antifungal activity against Candida albicans ATCC 2091 after 48 hrs by NCCLS M27-A2 method. Type of test: functional. Particulars: ATCC 2091, 48 h. The gist of the method:
as §2

The subject of test [20] is Clavispora lusitaniae. As to the kind of experiment: Antifungal activity against Candida lusitaniae ATCC 34449 assessed as growth inhibition zone at 50 ug after 24 by Kirby-Bauer agar diffusion assay. Particulars: read-out: IZ. The test is classed as functional. An outline of the steps:
as §1

For test [21], the system named is Candida parapsilosis. As to the kind of experiment: Antifungal activity against Candida parapsilosis ATCC 22019 after 48 hrs by NCCLS M27-A2 method. Type of test: functional. The following applies: Lodderomyces parapsilosis, ATCC 22019, 48 h. An outline of the steps: as §2
Test [22] relates to Kluyveromyces marxianus. Nature of the test: Antifungal activity against Candida kefyr ATCC 20409 assessed as growth inhibition zone at 50 ug after 24 hrs by Kirby-Bauer agar diffusion assay. The test is classed as functional. Particulars: ATCC 20409, 24 h, read-out: IZ. An outline of the steps:
as §1

Test [23] has as its system Cyberlindnera jadinii. Nature of the test: Antifungal activity against Candida utilis ATCC 29950 after 24 hrs by NCCLS M27-A2 method. The test is classed as functional. The following applies: Williopsis jadinii, ATCC 29950, 24 h. An outline of the steps:
as §2

For test [24], the system named is Nakaseomyces glabratus. As to the kind of experiment: Antifungal activity against Candida glabrata ATCC 15126 after 24 hrs by NCCLS M27-A2 method. The test is classed as functional. The following applies: ATCC 15126, 24 h. The gist of the method:
as §2

Test [25] deals with Kluyveromyces marxianus. As to the kind of experiment: Antifungal activity against Candida kefyr ATCC 20409 after 24 hrs by NCCLS M27-A2 method. Type of test: functional. The following applies: ATCC 20409, 24 h. An outline of the steps: as §2
In test [26] the test system is Clavispora lusitaniae. As to the kind of experiment: Antifungal activity against Candida lusitaniae ATCC 34449 after 24 hrs by NCCLS M27-A2 method. Type of test: functional. Particulars: ATCC 34449, 24 h. An outline of the steps: as §2

Values after ≈ are worked out from the molar mass of the structure shown. Active and inactive are the calls of the source. Some results are limits rather than exact numbers.

Broadly, the MIC is the smallest concentration in the dilution series that meets the test's criterion for growth inhibition. In [1], `Clc1ccccc1C(c1ccccc1)(c1ccccc1)n1ccnc1` [CLOTRIMAZOLE] displayed an MIC of 2 µg/mL (≈ 5.8 µM).
Consider `CO[C@H]1C(=O)N(SC)[C@H]1c1ccccc1Cl`, for which the zone of inhibition at 50 µg/disc worked out at 0 mm in test [2]; 33 mm in test [3]; 22 mm in [4]; 21 mm in [5]; 25 mm in test [7]; 23 mm in test [11]. In addition, the zone of inhibition at 50 µg/disc in [20] turned out to be 20 mm; in test [22], 17 mm. Besides, the minimal inhibitory concentration (MIC) was < 5 µg/mL in test [6]; 15 µg/mL (≈ 58.2 µM) in test [8]; 10 µg/mL (≈ 38.8 µM) in test [9]; 35 µg/mL (≈ 136 µM) in test [10]; 15 µg/mL (≈ 58.2 µM) in test [12]; < 5 µg/mL in test [13]. The MIC in test [14] was 10 µg/mL (≈ 38.8 µM); in [15], 16 µg/mL (≈ 62.1 µM); in test [16], 32 µg/mL (≈ 124 µM); in test [18] it was 30 µg/mL (≈ 116 µM); in test [19] it was < 5 µg/mL; in test [21], < 5 µg/mL. In addition, the MIC in test [23], in [24], in test [25] and in [26] was 10 µg/mL (≈ 38.8 µM) throughout. The result in [17] was Active.
On to `CO[C@H]1C(=O)N(SC)[C@H]1c1cccc(I)c1`, for which the zone of inhibition at 50 µg/disc was determined as 0 mm in test [2]; 22 mm in test [3]; 15 mm in test [4]; 14 mm in [5]; 19 mm in test [7]; 14 mm in test [11]. Moreover, the zone of inhibition at 50 µg/disc is 19 mm in [20] and 15 mm in [22].
`CO[C@H]1C(=O)N(SC)[C@H]1c1cccc(F)c1`: the zone of inhibition at 50 µg/disc in test [2] was 0 mm; in test [3] it was 22 mm; in test [4] it was 16 mm; in test [5], 0 mm; in [7], 0 mm; in [11], 14 mm. Moreover, the results for the zone of inhibition at 50 µg/disc in test [20] and in test [22] were 0 mm and 13 mm, respectively.
Regarding `CO[C@H]1C(=O)N(SC)[C@H]1CCc1ccccc1`, the zone of inhibition at 50 µg/disc in test [2] amounted to 0 mm; in test [3] it was 14 mm; in test [4], 28 mm; in test [5] it was 17 mm; in test [7] it was 20 mm; in test [11], 34 mm. Also, the zone of inhibition at 50 µg/disc worked out at 15 mm in [20] and 24 mm in test [22].
With `CO[C@H]1C(=O)N(SC)[C@H]1c1ccccc1Br`, the zone of inhibition at 50 µg/disc in [2] is 0 mm; in test [3], 40 mm; in test [4], 25 mm; in [5], 21 mm; in [7], 17 mm; in [11], 25 mm. The zone of inhibition at 50 µg/disc in test [20] amounted to 19 mm; in test [22], 13 mm.
For the compound `CO[C@H]1C(=O)N(SC)[C@H]1c1cc(F)cc(F)c1F`, the zone of inhibition at 50 µg/disc in test [2] is 0 mm; in test [3] it was 22 mm; in [4], 16 mm; in test [5] it was 24 mm; in [7], 11 mm; in test [11], 18 mm. Besides, the zone of inhibition at 50 µg/disc in test [20] came out at 17 mm; in [22], 15 mm.
